Data reported in ChEMBL document CHEMBL2434829, “Synthesis of new andrographolide derivatives and evaluation of their antidyslipidemic, LDL-oxidation and antioxidant activity” (2013).
Active and inactive are the calls of the source. The calls are words filed in the database; no cut-off is given here.

Legend:
[1] = Antioxidant activity assessed as reduction of microsomal lipid per-oxidation level by measuring formation of malondialdehyde at 200 ug/ml after 90 mins by spectrophotometric analysis relative to control; format: functional; parameters: scale not given: the % may be the effect or the level left
Rattus norvegicus [2] = test: Antidyslipidemic activity in Charles foster rat assessed as decrease in triton WR-1339-induced total cholesterol level in plasma at 100 mg/kg, po after 18 hrs relative to triton-treated rat; format: functional; parameters: scale not given: the % may be the effect or the level left
How it was run: (§1)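 Male adult Charles Foster rats (200–225 g), six per group. Triton WR-1339 400 mg/kg i.p., with test agent given orally at the same time as a gum acacia suspension in water; food withdrawn. Controls received vehicle. At 18 h, retro-orbital EDTA blood taken and centrifuged 2500 × g for 10 min at 4 °C. Plasma diluted 1:3 in saline; TC, PL and TG read enzymatically on an autoanalyzer. Percent change against triton group.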

Rattus norvegicus [3] = test: Antidyslipidemic activity in Charles foster rat assessed as increase in triton WR-1339-reduced post heparin lipolytic activity level in plasma at 100 mg/kg, po after 18 hrs by spectrophotometric analysis relative to triton-treated rat; format: functional; parameters: scale not given: the % may be the effect or the level left
How it was run: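 Triton WR-1339 hyperlipidemia in male Charles Foster rats: 400 mg/kg i.p. plus oral dose in gum acacia vehicle, fasted, 6 rats/group. Plasma taken 18 h later from retro-orbital blood. Post-heparin lipolytic activity measured spectrophotometrically as nmol free fatty acids formed/h/ml plasma. Percent change against triton-only rats; mean ± SD.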

Rattus norvegicus [4] = test: Antidyslipidemic activity in Charles foster rat assessed as decrease in triton WR-1339-induced phospholipid level in plasma at 100 mg/kg, po after 18 hrs relative to triton-treated rat; format: functional; parameters: scale not given: the % may be the effect or the level left; how it was run: as §1
[5] = Antioxidant activity assessed as decrease in superoxide anions level by measuring formation of formazone at 200 ug/ml after 30 mins by spectrophotometric analysis relative to control; format: functional; parameters: scale not given: the % may be the effect or the level left
How it was run: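 Superoxide made enzymatically with xanthine ([…]), xanthine oxidase (0.04 U) and nitroblue tetrazolium (320 µM) in 100 mM phosphate buffer pH 8.2. Compound at 200 µg/mL, sonicated in buffer. Incubated 37 °C for 30 min, stopped with glacial acetic acid, formazan read spectrophotometrically. Allopurinol as standard.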

[6] = Antioxidant activity assessed as decrease in hydroxyl radicals level by measuring formation of malondialdehyde at 200 ug/ml after 90 mins by spectrophotometric analysis relative to control; format: functional; parameters: scale not given: the % may be the effect or the level left
How it was run: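 Hydroxyl radicals generated without enzyme from deoxyribose 2.8 mM, FeSO4·7H2O 2 mM, sodium ascorbate 2.0 mM and H2O2 2.8 mM in 50 mM KH2PO4 pH 7.4. Compound at 200 µg/mL. Incubated 37 °C for 90 min. Mannitol as standard.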

Rattus norvegicus [7] = test: Antidyslipidemic activity in Charles foster rat assessed as decrease in triton WR-1339-induced triglyceride level in plasma at 100 mg/kg, po after 18 hrs relative to triton-treated rat; format: functional; parameters: scale not given: the % may be the effect or the level left; how it was run: as §1
Rattus norvegicus [8] = test: Antidyslipidemic activity in Charles foster rat assessed as increase in triton WR-1339-reduced lipoprotein lipase level in liver at 100 mg/kg, po relative to triton-treated rat; format: functional, organism-based; parameters: dose 100 mg/kg
How it was run: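 Rats given triton WR-1339 (400 mg/kg i.p.) with oral test agent in gum acacia, 6 per group. Liver homogenized 10% w/v in cold 100 mM phosphate buffer pH 7.2 and assayed for total lipoprotein lipase lipolytic activity. Mean ± SD.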

| Compound | Activity [1] [%] | Activity (Rattus norvegicus [2]) [%] | Activity (Rattus norvegicus [3]) [%] | Activity (Rattus norvegicus [4]) [%] | Activity [5] [%] | Activity [6] [%] | Activity (Rattus norvegicus [7]) [%] | Activity (Rattus norvegicus [8]) |
| --- | --- | --- | --- | --- | --- | --- | --- | --- |
| Cc1c(C)c2c(c(C)c1O)CC[C@@](C)(CCC[C@H](C)CCC[C@H](C)CCCC(C)C)O2 | 55 |  |  |  |  |  |  |  |
| CC1CC[C@@H]2[C@](C)(CO)[C@H](O)CC[C@@]2(C)[C@@H]1CCC1C(=O)OC[C@H]1O (stereo partly specified) | 14 | 11 | 4 | 13 | 13 | 17 | 15 |  |
| C=C1CC[C@@H]2[C@]3(C)COC(C)(C)O[C@@H]3CC[C@@]2(C)[C@@H]1C/C=C1/C(=O)OC[C@H]1O | 17 | 16 | 6 | 12 | 15 | 11 | 15 |  |
| C[C@]1(CO)[C@H]2CC[C@@]3(CO3)[C@@H](C/C=C3/C(=O)OC[C@H]3O)[C@]2(C)CC[C@H]1O | 14 | 15 | 6 | 17 | 17 | 15 | 14 |  |
| CC(C)OC(=O)C(C)(C)Oc1ccc(C(=O)c2ccc(Cl)cc2)cc1 [FENOFIBRATE] |  | 32 | 17 | 33 |  |  | 33 | Active |
| Cc1ccc(C)c(OCCCC(C)(C)C(=O)O)c1 [GEMFIBROZIL] |  | 30 | 16 | 30 |  |  | 28 | Active |
| C=C1CC[C@@H]2[C@](C)(CO)[C@H](O)CC[C@@]2(C)[C@@H]1C/C=C1\C=COC1=O | 13 | 19 | 10 | 17 | 16 | 18 | 18 |  |
| C=C1CC[C@@H]2[C@]3(C)COC(C)(C)O[C@@H]3CC[C@@]2(C)[C@@H]1C/C=C1/C(=O)OC[C@H]1OC(C)=O | 26 | 16 | 5 | 14 | 23 | 25 | 13 |  |
| C=C1CC[C@@H]2[C@](C)(COS(=O)(=O)c3ccc(C)cc3)[C@H](O)CC[C@@]2(C)[C@@H]1C/C=C1/C(=O)OC[C@H]1OC(C)=O | 29 | 20 | 13 | 22 | 27 | 30 | 22 |  |
| C=C1CC[C@@H]2[C@](C)(CO)[C@H](O)CC[C@@]2(C)[C@@H]1CCC1C(=O)OC[C@H]1O (stereo partly specified) | 10 | 12 | 5 | 10 | 14 | 11 | 11 |  |
| C=C1CC[C@@H]2[C@](C)(CO)[C@H](O)CC[C@@]2(C)[C@@H]1C/C=C1/C(=O)OC[C@H]1OC(C)=O | 19 | 13 | 7 | 13 | 19 | 17 | 15 |  |
| CC1CC[C@@H]2[C@](C)(CO)[C@H](O)CC[C@@]2(C)[C@@H]1C/C=C1/C(=O)OC[C@H]1O (stereo partly specified) | 17 | 14 | 5 | 17 | 19 | 15 | 15 |  |
| C=C1CC[C@H]2[C@@](C)(CCC(=O)[C@@]2(C)C=O)[C@@H]1C/C=C1/C(=O)OC[C@H]1O | 14 | 13 | 4 | 10 | 16 | 12 | 10 |  |
| C=C1CC[C@@H]2[C@](C)(COC(C)=O)[C@H](OC(C)=O)CC[C@@]2(C)[C@@H]1C/C=C1/C(=O)OC[C@H]1OC(C)=O | 11 | 19 | 11 | 16 | 12 | 16 | 18 |  |
| OC[C@@H](O)[C@@H](O)[C@H](O)[C@H](O)CO |  |  |  |  |  | 50 |  |  |
| C=C1CC[C@@H]2[C@](C)(COS(=O)(=O)c3c(C)cc(C)cc3C)[C@H](O)CC[C@@]2(C)[C@@H]1C/C=C1/C(=O)OC[C@H]1OC(C)=O | 26 | 12 | 6 | 14 | 31 | 28 | 11 |  |
| C=C1CC[C@@H]2[C@](C)(COS(=O)(=O)c3c(C)cc(C)cc3C)[C@H](O)CC[C@@]2(C)[C@@H]1C/C=C1/C(=O)OC[C@H]1O | 26 | 22 | 12 | 20 | 23 | 25 | 20 |  |
| C=C1CC[C@@H]2[C@](C)(CO)[C@H](O)CC[C@@]2(C)[C@@H]1CCC1=CCOC1=O [DEOXYANDROGRAPHOLIDE] | 13 | 17 | 6 | 14 | 11 | 16 | 12 |  |
| Oc1ncnc2[nH]ncc12 |  |  |  |  | 54 |  |  |  |
